In brackets after ≈: the same amount, converted by molar mass. Activity calls are given as the source filed them. No cut-off for these calls is given here.
Assays:
[1] = test system: Mycobacterium avium; assay: Antimycobacterial activity against isoniazid, rifampicin, ethambutol and ofloxacin-resistant Mycobacterium avium My 330/88 after 21 days; assay type: functional; settings: My 330/88, 504 h
In short: (§1)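 Micromethod MIC in Šula's semisynthetic medium at 37 °C. Compounds added in DMSO at 1000 down to 0.032 µmol/L. Isoniazid standard in sterile water at 0.5–250 µmol/L. Inocula: H37Rv 10^3, M. avium 10^5, M. kansasii 10^4. Read at 14 and 21 d, plus 7 d for M. kansasii.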

[2] = test system: Mycobacterium avium; assay: Antimycobacterial activity against isoniazid, rifampicin, ethambutol and ofloxacin-resistant Mycobacterium avium My 330/88 after 14 days; assay type: functional; settings: My 330/88, 336 h; in short: as §1
[3] = test system: Mycobacterium tuberculosis; assay: Antimycobacterial activity against Mycobacterium tuberculosis H37Rv My 331/88 after 21 days; assay type: functional; settings: H37Rv My 331/88, 504 h; in short: as §1
[4] = test system: Mycobacterium tuberculosis; assay: Antimycobacterial activity against Mycobacterium tuberculosis H37Rv My 331/88 after 14 days; assay type: functional; settings: H37Rv My 331/88, 336 h; in short: as §1
[5] = test system: Trichophyton mentagrophytes; assay: Antifungal activity against Trichophyton mentagrophytes 445 after 120 hrs by broth microdilution method; assay type: functional; settings: Trichophyton mentagrophytes, 445, 120 h
In short: (§2)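 Filamentous dermatophyte tested by broth microdilution in RPMI 1640 with glutamine, fluconazole as reference. Value expressed as IC50 relative to growth control. Read at 72 and 120 h.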

[6] = test system: Trichophyton mentagrophytes; assay: Antifungal activity against Trichophyton mentagrophytes 445 after 72 hrs by broth microdilution method; assay type: functional; settings: Trichophyton mentagrophytes, 445, 72 h; in short: as §2
[7] = test system: Lichtheimia corymbifera; assay: Antifungal activity against Absidia corymbifera 272 after 48 hrs by broth microdilution method; assay type: functional; settings: Lichtheimia corymbifera, 272, 48 h
In short: (§3)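 Broth microdilution in RPMI 1640 with glutamine, fluconazole as reference. For yeasts, MIC is ≥80% growth reduction (IC80) versus control. For filamentous fungi, the value is expressed as IC50. Readings at 24 and 48 h.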

[8] = test system: Lichtheimia corymbifera; assay: Antifungal activity against Absidia corymbifera 272 after 24 hrs by broth microdilution method; assay type: functional; settings: Lichtheimia corymbifera, 272, 24 h; in short: as §3
[9] = test system: Aspergillus fumigatus; assay: Antifungal activity against Aspergillus fumigatus 231 after 48 hrs by broth microdilution method; assay type: functional; settings: Aspergillus fumigatus, 231, 48 h; in short: as §3
[10] = test system: Aspergillus fumigatus; assay: Antifungal activity against Aspergillus fumigatus 231 after 24 hrs by broth microdilution method; assay type: functional; settings: Aspergillus fumigatus, 231, 24 h; in short: as §3
[11] = test system: Trichosporon asahii; assay: Antifungal activity against Trichosporon asahii 1188 after 48 hrs by broth microdilution method; assay type: functional; settings: Trichosporon asahii, 1188, 48 h; in short: as §3
[12] = test system: Trichosporon asahii; assay: Antifungal activity against Trichosporon asahii 1188 after 24 hrs by broth microdilution method; assay type: functional; settings: Trichosporon asahii, 1188, 24 h; in short: as §3
[13] = test system: Pichia kudriavzevii; assay: Antifungal activity against Candida krusei E28 after 48 hrs by broth microdilution method; assay type: functional; settings: E28, 48 h; in short: as §3
[14] = test system: Pichia kudriavzevii; assay: Antifungal activity against Candida krusei E28 after 24 hrs by broth microdilution method; assay type: functional; settings: E28, 24 h; in short: as §3
[15] = test system: Candida albicans; assay: Antifungal activity against Candida albicans ATCC 44859 after 48 hrs by broth microdilution method; assay type: functional; settings: ATCC 44859, 48 h; in short: as §3
[16] = test system: Candida albicans; assay: Antifungal activity against Candida albicans ATCC 44859 after 24 hrs by broth microdilution method; assay type: functional; settings: ATCC 44859, 24 h; in short: as §3
[17] = test system: Nakaseomyces glabratus; assay: Antifungal activity against Candida glabrata 20/I at 500 micromol/L after 24 to 48 hrs by broth microdilution method; assay type: functional, organism-based; in short: as §3
[18] = test system: Candida tropicalis; assay: Antifungal activity against Candida tropicalis 156 at 500 micromol/L after 24 to 48 hrs by broth microdilution method; assay type: functional, organism-based; in short: as §3
[19] = test system: Pseudomonas aeruginosa; assay: Antibacterial activity against Pseudomonas aeruginosa CCM 1961 at 500 micromol/L after 24 to 48 hrs by broth microdilution method; assay type: functional, organism-based
In short: (§4)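 Broth microdilution in Mueller–Hinton broth, compounds dissolved in DMSO, tested over a dilution series from 500 downward. MIC taken as ≥95% growth reduction (IC95) versus drug-free control. Benzylpenicillin comparator. Readings at 24 and 48 h.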

[20] = test system: Klebsiella pneumoniae; assay: Antibacterial activity against ESBL-positive Klebsiella pneumoniae J 14368/08 at 500 micromol/L after 24 to 48 hrs by broth microdilution method; assay type: functional, organism-based; in short: as §4
[21] = test system: Klebsiella pneumoniae; assay: Antibacterial activity against Klebsiella pneumoniae D 11750/08 at 500 micromol/L after 24 to 48 hrs by broth microdilution method; assay type: functional, organism-based; in short: as §4
[22] = test system: Escherichia coli; assay: Antibacterial activity against Escherichia coli CCM 4517 at 500 micromol/L after 24 to 48 hrs by broth microdilution method; assay type: functional, organism-based; in short: as §4
[23] = test system: Enterococcus sp.; assay: Antibacterial activity against Enterococcus sp. J 14365/08 at 500 micromol/L after 24 to 48 hrs by broth microdilution method; assay type: functional, organism-based; in short: as §4
[24] = test system: Staphylococcus epidermidis; assay: Antibacterial activity against Staphylococcus epidermidis H 6966/08 after 48 hrs by broth microdilution method; assay type: functional; settings: H 6966/08, 48 h; in short: as §4
[25] = test system: Staphylococcus epidermidis; assay: Antibacterial activity against Staphylococcus epidermidis H 6966/08 after 24 hrs by broth microdilution method; assay type: functional; settings: H 6966/08, 24 h; in short: as §4
[26] = test system: Staphylococcus aureus; assay: Antibacterial activity against methicillin-resistant Staphylococcus aureus H 5996/08 after 48 hrs by broth microdilution method; assay type: functional; settings: H 5996/08, 48 h; in short: as §4
[27] = test system: Staphylococcus aureus; assay: Antibacterial activity against methicillin-resistant Staphylococcus aureus H 5996/08 after 24 hrs by broth microdilution method; assay type: functional; settings: H 5996/08, 24 h; in short: as §4
[28] = test system: Staphylococcus aureus; assay: Antibacterial activity against Staphylococcus aureus CCM 4516/08 after 48 hrs by broth microdilution method; assay type: functional; settings: CCM 4516/08, 48 h; in short: as §4
[29] = test system: Staphylococcus aureus; assay: Antibacterial activity against Staphylococcus aureus CCM 4516/08 after 24 hrs by broth microdilution method; assay type: functional; settings: CCM 4516/08, 24 h; in short: as §4
[30] = test system: Mycobacterium kansasii; assay: Antimycobacterial activity against Mycobacterium kansasii 6509/96 after 21 days; assay type: functional; settings: 6509/96, 504 h; in short: as §1
[31] = test system: Mycobacterium kansasii; assay: Antimycobacterial activity against Mycobacterium kansasii 6509/96 after 14 days; assay type: functional; settings: 6509/96, 336 h; in short: as §1
[32] = test system: Mycobacterium kansasii; assay: Antimycobacterial activity against Mycobacterium kansasii 6509/96 after 7 days; assay type: functional; settings: 6509/96, 168 h; in short: as §1
[33] = test system: Mycobacterium kansasii; assay: Antimycobacterial activity against Mycobacterium kansasii My 235/80 after 21 days; assay type: functional; settings: My 235/80, 504 h; in short: as §1
[34] = test system: Mycobacterium kansasii; assay: Antimycobacterial activity against Mycobacterium kansasii My 235/80 after 14 days; assay type: functional; settings: My 235/80, 336 h; in short: as §1
[35] = test system: HepG2; assay: Cytotoxicity against human HepG2 cells after 24 hrs by CellTiter assay; assay type: cell-based; settings: HepG2, 24 h
In short: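 HepG2 cells (passage 27–33) in MEM with 10% FBS, L-glutamine and NEAA, seeded at 1×10^4 per well. Treated next day with compounds at 0.1–100 µM (or 0.1–25 µmol/L), triplicates, <1% DMSO, for 24 h at 37 °C, 5% CO2. MTS reagent added for 2 h, absorbance read at 490 nm. IC50 taken against untreated (100%) and 10% DMSO (0%) controls.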

[36] = test system: Mycobacterium kansasii; assay: Antimycobacterial activity against Mycobacterium kansasii My 235/80 after 7 days; assay type: functional; settings: My 235/80, 168 h; in short: as §1

Row | Structure (SMILES) | MIC [1] [µM] | MIC [2] [µM] | MIC [3] [µM] | MIC [4] [µM] | MIC50 [5] [µM] | MIC50 [6] [µM] | MIC50 [7] [µM] | MIC50 [8] [µM] | MIC50 [9] [µM] | MIC50 [10] [µM] | MIC80 [11] [µM] | MIC80 [12] [µM] | MIC80 [13] [µM] | MIC80 [14] [µM] | MIC80 [15] [µM] | MIC80 [16] [µM] | Activity [17] | Activity [18] | Activity [19] | Activity [20] | also measured
1 | CCOP(=O)(OCC)Oc1cc(Cl)ccc1C(=O)Nc1cccc(C(F)(F)F)c1 | 16 (≈ 7.23 µg/mL) | 16 (≈ 7.23 µg/mL) | 4 (≈ 1.81 µg/mL) | 4 (≈ 1.81 µg/mL) | 31.2 (≈ 14.1 µg/mL) | 31.2 (≈ 14.1 µg/mL) | > 500 | > 500 | > 500 | > 500 | > 500 | > 500 | > 500 | > 500 | > 500 | > 500 | inactive | inactive | inactive | inactive | Activity [21]: inactive; Activity [22]: inactive; Activity [23]: inactive; MIC95 [24]: 31.2 µM (≈ 14.1 µg/mL); MIC95 [25]: 15.6 µM (≈ 7.06 µg/mL); MIC95 [26]: 62.5 µM (≈ 28.2 µg/mL); MIC95 [27]: 31.2 µM (≈ 14.1 µg/mL); MIC95 [28]: 62.5 µM (≈ 28.2 µg/mL); MIC95 [29]: 31.2 µM (≈ 14.1 µg/mL); MIC [30]: 8 µM (≈ 3.61 µg/mL); MIC [31]: 8 µM (≈ 3.61 µg/mL); MIC [32]: 4 µM (≈ 1.81 µg/mL); MIC [33]: 4 µM (≈ 1.81 µg/mL); MIC [34]: 4 µM (≈ 1.81 µg/mL); IC50 [35]: 3.85 µM; MIC [36]: 2 µM (≈ 0.904 µg/mL)
2 | CCOP(=O)(OCC)Oc1ccc(Cl)cc1C(=O)Nc1ccc(Cl)cc1 | 8 (≈ 3.35 µg/mL) | 8 (≈ 3.35 µg/mL) | 4 (≈ 1.67 µg/mL) | 4 (≈ 1.67 µg/mL) | 500 (≈ 209 µg/mL) | 500 (≈ 209 µg/mL) | > 500 | > 500 | > 500 | > 500 | > 500 | > 500 | > 500 | > 500 | > 500 | > 500 | inactive | inactive | inactive | inactive | Activity [21]: inactive; Activity [22]: inactive; Activity [23]: inactive; MIC95 [24]: 250 µM (≈ 105 µg/mL); MIC95 [25]: 125 µM (≈ 52.3 µg/mL); MIC95 [26]: 250 µM (≈ 105 µg/mL); MIC95 [27]: 125 µM (≈ 52.3 µg/mL); MIC95 [28]: 125 µM (≈ 52.3 µg/mL); MIC95 [29]: 62.5 µM (≈ 26.1 µg/mL); MIC [30]: 8 µM (≈ 3.35 µg/mL); MIC [31]: 8 µM (≈ 3.35 µg/mL); MIC [32]: 8 µM (≈ 3.35 µg/mL); MIC [33]: 8 µM (≈ 3.35 µg/mL); MIC [34]: 8 µM (≈ 3.35 µg/mL); IC50 [35]: 13 µM; MIC [36]: 8 µM (≈ 3.35 µg/mL)
